Assay outcomes: PubChem BioAssay, The Scripps Research Institute Molecular Screening Center
Most compounds without a hit are left out; they make up all but 3.1% or so of the library.
GalR3 antag = antagonists of human GalR3; 360,000 compounds, 0.44% hits; HEK293 GalR3-CNG cAMP membrane potential fluorescence; galR3 body fused to GalR1 C-terminus; inhibition, % at 3 µM; O60755;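 active = inhibition above the screen-wide average plus 3 SD, cut at about 13% in these data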;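 note: forskolin and galanin both at EC90 stimulate the cells; cAMP rise reported by CNG channel membrane potential dye signal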
Target sequence (O60755 1-299 limits assumed): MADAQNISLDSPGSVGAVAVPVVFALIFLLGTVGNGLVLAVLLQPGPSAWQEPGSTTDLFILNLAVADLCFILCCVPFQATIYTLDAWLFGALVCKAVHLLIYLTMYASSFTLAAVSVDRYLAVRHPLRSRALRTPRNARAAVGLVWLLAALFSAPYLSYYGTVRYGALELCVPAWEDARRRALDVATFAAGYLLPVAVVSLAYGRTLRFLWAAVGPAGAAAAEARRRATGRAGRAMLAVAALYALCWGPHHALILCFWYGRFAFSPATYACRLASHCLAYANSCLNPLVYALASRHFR
GPR7 antagonist = antagonists of human GPR7 (neuropeptides B/W receptor 1); GPR7-expressing cells, fluorescence antagonist assay; inhibition, % at 4.4 µM; 290,000 compounds, 1.1% hits; AID 1861; in the data active = inhibition above about 16%, passing the limit was not always enough;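 note: cells stimulated with the agonist NPW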
OX1R antag-1 = OX1R (human) antagonism. AID 485270. 330,000 compounds, 1.8% hits. OX1R-expressing cells, FRET antagonist read-out. inhibition, % at 6.6 µM; in the data active = inhibition mostly above about 38%, no sharp cut-off; inactive = mostly below about 40%
Target sequence (O43613 whole entry, looked up): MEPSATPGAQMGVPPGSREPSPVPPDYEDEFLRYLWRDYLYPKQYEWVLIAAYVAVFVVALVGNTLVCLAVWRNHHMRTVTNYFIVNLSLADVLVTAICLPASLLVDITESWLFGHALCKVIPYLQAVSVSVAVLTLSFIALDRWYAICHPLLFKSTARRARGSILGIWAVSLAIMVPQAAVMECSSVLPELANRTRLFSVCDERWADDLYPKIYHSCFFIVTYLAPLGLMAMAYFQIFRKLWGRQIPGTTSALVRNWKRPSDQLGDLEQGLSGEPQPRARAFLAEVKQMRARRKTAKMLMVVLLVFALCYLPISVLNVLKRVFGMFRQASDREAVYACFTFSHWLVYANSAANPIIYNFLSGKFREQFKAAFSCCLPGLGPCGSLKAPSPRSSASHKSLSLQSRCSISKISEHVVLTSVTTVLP
CHO parental Ca = counter-screen: ATP calcium response change in parental CHO cells. AID 463079. inhibition, % at 5.6 µM. parental CHO-K1, ATP-induced calcium, Fluo-8 fluorescence. 330,000 compounds, 0.63% hits;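 active = inhibition above that plate's mean sample inhibition plus 3 SD, cut at about 26% in these data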
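Test system: parental CHO cells; detection: calcium-sensitive Fluo-8 fluorescence; evaluation: percent inhibition of calcium signal; also added: ATP as calcium-mobilizing challenge; repeats: one well per compound; control set: ATP-challenged DMSO wells low, unchallenged DMSO wells high; compound: single nominal dose of 5.6 µM per compound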
OX1R antag-2 = antagonists of human orexin 1 receptor; O43613; CHO/OX1R cells, Fluo-8 calcium fluorescence, orexin A; inhibition, % at 5 µM; 330,000 compounds, 0.43% hits;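 active = inhibition above its plate's threshold, mean inhibition of all tested compounds on the plate plus 3 SD, cut at about 37% in these data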
GPR7 antag cf = confirmation of human GPR7 antagonists; shares compounds with GPR7 antagonist; AID 1952; 2,400 compounds, 52% hits; inhibition, % at 4.4 µM; GPR7-expressing cells, calcium fluorescence antagonist mode; in the data active = inhibition above about 24%;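 note: stimulated with the GPR7 agonist NPW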
MCHR1 antagonist = MCHR1 (human) antagonism in GPR7 counter-screen | shares compounds with GPR7 antagonist | MCHR1-expressing cells, fluorescence antagonist assay | inhibition, % at 4.4 µM | 2,400 compounds, 62% hits; in the data active = inhibition above about 22%
Each line names hits and unclear results; the compound was inactive in the other large screens (follow-up assays come after a bar, where shown).

CC[C@H]1CN(C)CCc2c([nH]c3ccccc23)C(=O)C[C@@H]1/C(=C\OC)C(=O)OC	none (no result: GPR7 antagonist)
CCc1ccccc1NC(=O)CNC1CCCCC1	GPR7 antagonist 25.3 | GPR7 antag cf inactive | MCHR1 antagonist inactive
C[C@]12CCC3C(CC[C@H]4C[C@H](O)CC[C@]34C)C1C[C@H](O)[C@H]2O (some centres undefined)	none (no result: GPR7 antagonist, OX1R antag-1, CHO parental Ca, OX1R antag-2)
COc1ccccc1NC(=O)c1cn(CCC#N)nc1-c1cccc(Cl)c1	none (no result: OX1R antag-1, CHO parental Ca, OX1R antag-2)
CCOc1ccc(N=Cc2c(O)n(-c3cc(C)cc(C)c3)c(=O)[nH]c2=O)cc1	GPR7 antagonist 24.1 | GPR7 antag cf inactive | MCHR1 antagonist inactive
CCN1CCN(C(=O)COc2ccc(S(=O)(=O)N3CCOCC3)cc2C)CC1	none
O=P1(NCCCl)OCCCN1CCCl (centres undefined)	none (no result: GPR7 antagonist)
CCOC(=O)C(O)(c1ccc(NC(=S)NC(=O)c2ccc(Cl)cc2Cl)cc1)C(F)(F)F (centres undefined)	GPR7 antagonist 59.7, CHO parental Ca 57.1, OX1R antag-2 71.0 | GPR7 antag cf 85.6 | MCHR1 antagonist 93.3
CCOC(=O)C(O)(c1ccc(NC(=O)Oc2ccccc2)cc1)C(F)(F)F (centres undefined)	none
COc1cc(C)c(CNCCc2c[nH]c3ccccc23)cc1C	GPR7 antagonist 38.4 | GPR7 antag cf inactive | MCHR1 antagonist 55.5
CCN1/C(=C\C=C\C2=[N+](CC)c3ccccc3C2(C)C)C(C)(C)c2ccccc21	GPR7 antagonist 98.2, CHO parental Ca 100.0, OX1R antag-2 108.3 (no result: GalR3 antag) | GPR7 antag cf 102.7 | MCHR1 antagonist 105.5
O=C1C2CCN(CC2)C1Cc1ccc(OCc2ccccc2)cc1 (centres undefined)	none
CC(=O)Nc1ccc([As](=O)(O)c2ccc([N+](=O)[O-])cc2)cc1	OX1R antag-1 67.4
O=C(Nc1ccc(Cl)cc1)Nc1nccs1	GPR7 antagonist 30.0 | GPR7 antag cf 27.9 | MCHR1 antagonist 42.4
COC(=O)C(O)(c1ccc(NC(=O)NC2CCCCC2)cc1)C(F)(F)F (centres undefined)	none
CC(C(=O)c1c[nH]c2ccccc12)N1CCc2ccccc2C1 (centres undefined)	GPR7 antagonist 22.0 | GPR7 antag cf inactive | MCHR1 antagonist inactive
COc1ccc(-[n+]2c(-c3ccccc3)cc(-c3ccccc3)cc2-c2ccccc2)cc1	none (no result: GPR7 antagonist)
CNC(C)Cc1ccccc1Sc1ccc(O)cc1 (centres undefined)	GPR7 antagonist 29.9 | GPR7 antag cf 30.1 | MCHR1 antagonist 30.1
CC/C(=N\NC(=O)c1ccccc1Cl)c1c(O)n(C2CCCCC2)c(=O)[nH]c1=O	GPR7 antagonist 35.5 | GPR7 antag cf inactive | MCHR1 antagonist inactive
S=P(N1CCCCCC1)(N1CC1)N1CC1	none (no result: GPR7 antagonist, OX1R antag-1, CHO parental Ca, OX1R antag-2)
CCC(=O)c1cn(Cc2ccc(C#N)cc2)c2ccccc12	GPR7 antagonist 27.4 | GPR7 antag cf inactive | MCHR1 antagonist inactive
Cc1ccc2ccccc2c1NC(=O)CNC1CCCCC1	none
C[C@@H]1CN([C@@H](C)CO)C(=O)CCCn2nncc2CO[C@H]1CN(C)C(=O)Oc1ccc2ccccc2c1	none (no result: GPR7 antagonist, OX1R antag-1, CHO parental Ca, OX1R antag-2)
Cc1[nH]c2ccc(OC(F)(F)F)cc2c1CCNCc1cccc([N+](=O)[O-])c1	GPR7 antagonist 43.0, CHO parental Ca 29.0 | GPR7 antag cf 35.0 | MCHR1 antagonist 74.9
CC(C)NC1C2CCC(CC2)C1(O)c1ccc(Cl)c(Cl)c1 (centres undefined)	none (no result: GPR7 antagonist, OX1R antag-1, CHO parental Ca, OX1R antag-2)
O=C(Nc1nccs1)C(Cl)(Cl)Cl	none
CCOc1ccc(N=Cc2c(O)n(-c3ccc(C)c(C)c3)c(=O)[nH]c2=O)cc1	none
CC(C)CC(C)N (centres undefined)	none (no result: GPR7 antagonist)
Cc1ccc(OCC(=O)N2CCN(Cc3ccc([N+](=O)[O-])cc3)CC2)cc1	GPR7 antagonist 21.4 | GPR7 antag cf 28.0 | MCHR1 antagonist 35.7
CCCN(CCC)CCc1c[nH]c2ccccc12	none (no result: GPR7 antagonist, OX1R antag-1, CHO parental Ca, OX1R antag-2)
CN(C)C(=O)Oc1ccc([N+](=O)[O-])cc1	none
CCn1cc(C=C2C(=O)N(C)C(=O)N(C)C2=O)c2ccccc21	GPR7 antagonist 31.6 | GPR7 antag cf inactive | MCHR1 antagonist inactive
CCCn1ncc(CN2CCCC(C(=O)c3cccc(OC)c3)C2)c1C (centres undefined)	none
CC/C(=N\NC(=O)c1ccccc1)c1c(O)n(C2CCCCC2)c(=O)[nH]c1=O	none
COC(=O)c1ccc(N2CCN(C)CC2)c([N+](=O)[O-])c1	OX1R antag-1 44.5
CCOc1cc2c(cc1OCC)-n1cccc1C(c1ccc(C)cc1C)NC2 (centres undefined)	GPR7 antagonist 37.9 | GPR7 antag cf inactive | MCHR1 antagonist 23.1
N#CCCn1cc(C(=O)Nc2ccc([N+](=O)[O-])cc2)c(-c2ccc3c(c2)OCCO3)n1	GPR7 antagonist 25.0 | GPR7 antag cf inactive | MCHR1 antagonist inactive
COC(=O)C1=C(c2cccc(OCc3ccccc3)c2)C[C@@H]2CC[C@H]1N2C(=O)NCCN1CCOCC1	none (no result: GPR7 antagonist)
O=[N+]([O-])c1ccc(-[n+]2c(-c3ccccc3)cc(-c3ccccc3)cc2-c2ccccc2)cc1	none
C[C@]12CC[C@H](O)CC1=CC(=O)C1C2CC[C@]2(C)C(=O)[C@H](O)CC12 (some centres undefined)	none (no result: GPR7 antagonist)
CCOC(=O)C1CCCN(c2ccc([N+](=O)[O-])c3nonc23)C1 (centres undefined)	GPR7 antagonist 44.9 (no result: OX1R antag-1, CHO parental Ca, OX1R antag-2) | GPR7 antag cf 42.5 | MCHR1 antagonist 68.0
CCCCOc1ccc(CCN)cc1Cl	GPR7 antagonist 28.9 | GPR7 antag cf 25.6 | MCHR1 antagonist 30.5
CC12C=CC(=O)C=C1CC(O)C1C2CCC2(C)C1CCC2(C)O (centres undefined)	none (no result: GPR7 antagonist, OX1R antag-1, CHO parental Ca, OX1R antag-2)
CCC1(CC)C(=O)NC(=NCCc2c[nH]c3ccccc23)NC1=O	GPR7 antagonist 27.8 | GPR7 antag cf inactive | MCHR1 antagonist inactive
C[C@]12CC[C@H](O)C[C@H]1CC[C@@H]1[C@@H]2CC[C@]2(C)C(=O)CC[C@@H]12	none (no result: GPR7 antagonist)
C(#CCN1CCCC1)CN1CCCC1	none (no result: GPR7 antagonist, OX1R antag-1, CHO parental Ca, OX1R antag-2)
CCOc1ccc(-c2cc(C)[n+](CCc3ccc(OC)c(OC)c3)c(-c3ccc(OCC)cc3)c2)cc1	GPR7 antagonist 54.2 (no result: OX1R antag-1, CHO parental Ca, OX1R antag-2) | GPR7 antag cf 65.9 | MCHR1 antagonist 61.4
Oc1ccc(-[n+]2c(-c3ccccc3)cc(-c3ccccc3)cc2-c2ccccc2)cc1	CHO parental Ca 43.7 (no result: GPR7 antagonist)
COC(=O)C(O)(c1ccc(NC(=S)NC(=O)c2ccc(Cl)cc2Cl)cc1)C(F)(F)F (centres undefined)	GPR7 antagonist 32.8 | GPR7 antag cf 56.2 | MCHR1 antagonist 60.5
CN1CC=C(c2c[nH]c3ccccc23)CC1	none (no result: GalR3 antag)
O=[N+]([O-])c1ccccc1-c1cc(-c2ccccc2)cc(-c2ccccc2)[n+]1Cc1ccccc1Cl	CHO parental Ca 68.1, OX1R antag-2 69.8 (no result: GPR7 antagonist)
